From PubChem BioAssay
Hsp70 activator = transcriptional activators of Hsp70; HeLa Hsp70 promoter luciferase reporter, luminescence; scaled: vehicle 0, proteasome-inhibitor control 100%; activation, % at 10 µM; hit rate 0.04% among 200,000; AID 1203;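 active = activation above the mean across all tested compounds plus 3 SD, cutoff set per campaign, cut at about 5.5% in these data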;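 note: 100% = MG132 at 30 µM as the positive control and 0% = DMSO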
HSF1 activator = increases HSF-1 driven luciferase reporter signal | NIH3T3-HGL HSF-1 luciferase reporter, MG132, 8 h; 100% = twice DMSO control signal | activation, % at 9 µM | AID 504408 | hit rate 1.7% among 300,000;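 active = mean replicate activation of at least 50% with a set share of replicates each reaching 50%; inconclusive = only one of those two conditions met; inactive = mean below 50% and too few replicates reaching it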;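 note: 0% = median of the neutral control wells and 100% = twice that signal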
HSF1 inh = HSF1 inhibition. activity change, negative = inhibition, % at 7.5 µM (by protocol). hit rate 0.77% among 300,000. NIH3T3-HGL HSE-luciferase, MG132-induced, luminescence 8 h; active compounds read low;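 active = more than half of replicate wells show activity change below -50%, luminescence cut by over half; inconclusive = some wells, but at most half, below -50%; inactive = no replicate well below -50%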;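 note: luciferase reports HSF-1 transcriptional activity via heat shock element; 0% = median of DMSO wells and -100% = zero luminescence signal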
HSV augment = increases HSV replication in cells; HSV replication augmentation in cells, fold increase; hit rate 0.005% among 220,000; maximum fold increase; AID 1956; in the data active = maximum fold increase above about 1.5; inconclusive = no clear call, values can overlap the other calls; tested in PC3 cells
Rad51 HR inh = Rad51 (human) homologous recombination inhibition. Q06609. hRad51 DNA strand exchange, fluorescence dequenching. inhibition, % at 10 µM. hit rate 0.085% among 200,000;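 active = inhibition above 40% at the single screening dose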;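 note: 0% = DMSO control wells and 100% = blanks with heterologous ssDNA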
Target sequence (Q06609 whole entry, looked up): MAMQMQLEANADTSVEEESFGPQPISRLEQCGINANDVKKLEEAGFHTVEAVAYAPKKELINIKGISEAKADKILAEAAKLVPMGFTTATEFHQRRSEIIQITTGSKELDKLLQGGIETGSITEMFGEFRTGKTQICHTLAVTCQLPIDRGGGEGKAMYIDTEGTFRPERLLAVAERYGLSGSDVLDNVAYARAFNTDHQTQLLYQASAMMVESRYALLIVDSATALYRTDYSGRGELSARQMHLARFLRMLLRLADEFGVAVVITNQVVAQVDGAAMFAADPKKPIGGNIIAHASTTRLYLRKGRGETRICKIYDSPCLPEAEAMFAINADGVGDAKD
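Test system: preformed human Rad51 ssDNA filaments; also added: Donor/quencher-labelled 47-bp dsDNA substrate; doses: 10 µM final, single point; times: 37 °C 15-min filament assembly, 30-min compound preincubation, 15-min exchange; detection: FRET fluorescence dequenching, excitation 485 nm, emission 520 nm; read-out basis: Fluorescence-based percent inhibition, control- and blank-normalised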
Mdm2 ligase inh = Mdm2 E3 ligase (human) inhibition; signal enhancement, % at 5 µM; Q00987; AID 1230; hit rate 0.11% among 210,000; cell-based MDM2 ubiquitination luciferase reporter, 2 h; 0 = plate control, 100 = twice control, blank-subtracted;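 active = signal enhancement of 30% or more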;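 note: luminescence tracks abundance of the self-degrading MDM2-luciferase fusion protein; higher signal means inhibition of MDM2 E3 ligase activity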
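test system = mammalian cells stably expressing self-ubiquitinating, self-degrading MDM2 E3–luciferase fusion | quantity = 2000 cells/well | incubation = cell settling 4 h, compound treatment 2 h, both 37 °C | signal = luminescence with SteadyLite reagent, 15 min at room temperature | evaluation = % enhancement relative to plate controls after blank subtraction | benchmarks = plate controls and plate blanks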
* = called active by the depositor. Only some compounds are listed: those with a hit (about 2.6% of all), similar ones and a draw of the others.

Screening CN1CCN(C(=O)c2cc(COc3ccccc3)on2)[C@@H](c2ccccc2)C1 returned HSF1 activator 36.0 and HSF1 inh 29.6.
`COc1ccc(-c2cc(C(=O)Nc3cc(C)ccc3O)no2)cc1` gave HSF1 activator 67.5* and HSF1 inh 23.3.
`O=C(Nc1ccc(Cl)cc1)c1cccs1` gave Hsp70 activator 0.2, HSF1 activator 31.3, HSF1 inh 18.4, HSV augment inactive, Rad51 HR inh -1.7 and Mdm2 ligase inh -21.1.
`Cc1cc(C)c(C)c(SCC(=O)Nc2oc(C)c3c(C)n[nH]c(=O)c23)c1C` gave HSF1 activator -10.8 and HSF1 inh 1.5.
`COc1ccc(OC)c([C@@H]2OCCC=C[C@H]2C)c1` gave Hsp70 activator -0.2, HSF1 activator 11.2, HSF1 inh 0.0, HSV augment inactive and Rad51 HR inh 6.3.
COc1cc(OC)c(NC(=O)CCCn2c(=O)oc3ccccc32)cc1Cl was read as Hsp70 activator 0.2, HSF1 activator 12.9, HSF1 inh 3.4, HSV augment inactive, Rad51 HR inh 8.7 and Mdm2 ligase inh 0.5.
O=C(c1cc(F)ccc1F)C1CCCN(C(=O)c2ccc3nccnc3c2)C1 (stereo not drawn) was read as HSF1 activator 16.8 and HSF1 inh 17.9.
`CCSC1=N/C(=C/c2ccsc2)C(=O)N1c1ccccc1` gave Hsp70 activator -0.1, HSF1 activator 18.5, HSF1 inh 6.6, HSV augment inactive, Rad51 HR inh 6.4 and Mdm2 ligase inh -10.7.
`CCOC(=O)c1c(CSCc2ccccc2)oc2ccc(O)c(CN(C)C)c12` gave HSF1 activator -84.1, HSF1 inh -79.0*, HSV augment inactive and Mdm2 ligase inh -17.0.
For OCCNCc1c(OCc2ccc(Cl)cc2)ccc2ccccc12 the results were HSF1 activator 62.2* and HSF1 inh 26.2.
CCOc1ccc(NC(=O)C2CC(=O)N(c3ccccc3F)C2)cc1 (stereo not drawn) was read as HSF1 activator -4.2 and HSF1 inh 1.8.
CCCC(O)(c1ccc(CC)cc1)C(CN1CCOCC1)c1ccccc1 (stereo not drawn) was read as HSF1 activator -6.6 and HSF1 inh -3.0.
Cc1ccc(C(=O)NC(=C(Cl)Cl)S(=O)(=O)c2ccc(C)cc2)cc1 was read as Hsp70 activator 0.1, HSF1 activator 27.9, HSF1 inh 20.5, HSV augment inactive and Mdm2 ligase inh -5.5.
`CCN(C(=O)c1cc2c(=O)[nH]c3ccc(C)cc3c2s1)c1ccc(F)cc1` gave HSF1 activator -82.0, HSF1 inh -75.5*, HSV augment inactive, Rad51 HR inh 8.2 and Mdm2 ligase inh -9.0.
COc1ccc(Cn2c(SC)nc3ccccc32)cc1[N+](=O)[O-] was read as Hsp70 activator -0.1, HSF1 activator -69.5, HSF1 inh -61.2*, HSV augment inactive, Rad51 HR inh 5.1 and Mdm2 ligase inh -4.3.
For O=C(/C=C/c1cccc(Cl)c1)NCc1cccs1 the results were Hsp70 activator 0.0, HSF1 activator 51.6*, HSF1 inh 20.4, HSV augment inactive, Rad51 HR inh 1.9 and Mdm2 ligase inh -7.3.
`O=C(NC1CCCCC1)C(c1ccncc1)N(Cc1ccccc1)C(=O)c1ccc(-c2ccccc2)[nH]1` (stereo not drawn) gave Hsp70 activator 0.1, HSF1 activator 55.5*, HSF1 inh 35.1 and Mdm2 ligase inh -3.8.
`Cc1cc(NC(=O)c2ccc3nc(C)sc3c2)no1` gave Hsp70 activator -0.3, HSF1 activator -73.3, HSF1 inh -66.9*, HSV augment inactive, Rad51 HR inh 0.0 and Mdm2 ligase inh -3.3.
